Test: Normalized percent cleavage of DNA from cleavage reactions (20 h) containing 100 μM compound and 50 μM (bp) supercoiled DNA at pH 9.0 in 20 mM TRIS buffer
How it was run: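 Supercoiled ΦX174 DNA (50 μM bp) incubated with 100 μM compound in 20 mM TRIS, pH 9, for 20 h at 37 °C. Relaxed circular (Form II) and linear (Form III) DNA resolved on agarose gel and expressed as normalized percent cleavage. Mean ± SD over separate determinations.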

| Compound | DNA cleavage |
| --- | --- |
| C#CC[n+]1c(C#Cc2ccccc2)sc2ccccc21 | 40% |
| C[n+]1c(C#Cc2ccccc2)sc2ccccc21 | 48% |
| C(#Cc1nc2ccccc2s1)c1ccccc1 | 0% |
| C#CC[n+]1c(C#Cc2ccc(C)cc2)sc2ccccc21 | 42% |

More lines, now with the values ahead:

| DNA cleavage | Compound |
| --- | --- |
| 7% | C#CC[n+]1c(C#C[Si](C(C)C)(C(C)C)C(C)C)sc2ccccc21 |
| 33% | C#CC[n+]1c(C#C[Si](C)(C)C)sc2ccccc21 |

— ChEMBL document CHEMBL1133845, “N-propargyl-2-alkynylbenzothiazolium aza-enediynes: role of the 2-alkynylbenzothiazolium functionality in DNA cleavage” (Bioorg Med Chem Lett, 2001)
